High-throughput results: PubChem BioAssay, The Scripps Research Institute Molecular Screening Center
This is a sample that favours compounds with a hit; in the whole collection about 4.3% have one here.
TAAR1 antagonist: antagonists of human TAAR1; Q96RJ0; CHO RD-HGA16 TAAR1, Fluo-8 calcium fluorescence, antagonist; inhibition, % at 3 µM; 360,000 compounds, 1.5% hits;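 active = inhibition above a per-plate cutoff, the mean inhibition of test compounds on that plate plus 3 SD, cut at about 49% in these data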;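 note: 0% = DMSO plus EC80 beta-PEA response and 100% = DMSO alone without agonist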
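System: CHO RD-HGA16 cells bearing hTAAR1. Reagent: EC80 β-phenethylamine stimulus. Schedule: seeding 17-24 h prior, 75-min 37 °C, 30-min RT dye loading. Signal: Fluo-8 intracellular calcium dye fluorescence, real-time kinetic reads. Read-out: % inhibition from peak post-agonist over basal fluorescence ratio. Benchmarks: vehicle wells and EC80 agonist wells. Replicates: n of 1.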
TAAR1 ag: agonists of human TAAR1; Q96RJ0; CHO RD-HGA16 TAAR1, Fluo-8 calcium fluorescence; vehicle wells 0%, saturating PEA agonist 100%; activation, % at 3 µM; 360,000 compounds, 0.99% hits; AID 624467;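 active = activation above the mean activation of all test compounds in the run plus 3 SD, cut at about 38% in these data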
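Assay system: CHO-derived RD-HGA16 cells with stable Gα16 and human TAAR1; timing: 17-24 h seeding, 75 min 37 °C dye, 30 min RT; read-out: % activation from peak over basal fluorescence ratio, DMSO-to-PEA scaled; measured by: kinetic Fluo-8 calcium fluorescence; benchmarks: low control DMSO, high control PEA (EC100); doses: 3 µM single concentration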
CHO parental Ca: counter-screen: ATP calcium response change in parental CHO cells. parental CHO-K1, ATP-induced calcium, Fluo-8 fluorescence. inhibition, % at 5.6 µM. 330,000 compounds, 0.63% hits. AID 463079;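 active = inhibition above that plate's mean sample inhibition plus 3 SD, cut at about 26% in these data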;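 note: 0% = ATP-challenged DMSO wells and 100% = DMSO wells without ATP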
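Material: parental CHO cells / Compound: single nominal dose of 5.6 µM per compound / Signal: Fluo-8 fluorescence / Replicates: singlicate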
OX1R antag-1: antagonists of human orexin 1 receptor | 330,000 compounds, 0.43% hits | CHO/OX1R cells, Fluo-8 calcium fluorescence, orexin A | inhibition, % at 5 µM | AID 434989;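 active = inhibition above its plate's threshold, mean inhibition of all tested compounds on the plate plus 3 SD, cut at about 37% in these data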;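 note: 0% = orexin A challenge wells and 100% = SB-334867-A antagonist wells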
Target sequence (O43613 whole entry, looked up): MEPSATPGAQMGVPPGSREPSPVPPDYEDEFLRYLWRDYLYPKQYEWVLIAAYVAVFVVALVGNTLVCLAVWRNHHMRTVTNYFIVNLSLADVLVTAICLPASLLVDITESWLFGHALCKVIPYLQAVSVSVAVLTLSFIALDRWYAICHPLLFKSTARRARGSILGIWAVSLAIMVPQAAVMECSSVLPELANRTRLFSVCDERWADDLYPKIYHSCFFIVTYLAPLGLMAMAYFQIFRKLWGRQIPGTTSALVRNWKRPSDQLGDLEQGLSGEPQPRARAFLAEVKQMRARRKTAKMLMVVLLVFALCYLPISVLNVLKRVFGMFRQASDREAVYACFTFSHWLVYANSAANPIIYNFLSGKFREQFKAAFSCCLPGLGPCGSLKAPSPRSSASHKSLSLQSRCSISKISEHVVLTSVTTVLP
GalR3 antag: antagonists of human GalR3; inhibition, % at 3 µM; O60755; 360,000 compounds, 0.44% hits; HEK293 GalR3-CNG cAMP membrane potential fluorescence; galR3 body fused to GalR1 C-terminus;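 active = inhibition above the screen-wide average plus 3 SD, cut at about 13% in these data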;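 note: forskolin and galanin both at EC90 stimulate the cells; cAMP rise reported by CNG channel membrane potential dye signal; 0% = forskolin plus galanin with DMSO and 100% = forskolin alone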
OX1R antag-2: antagonists of human orexin 1 receptor (OX1R); O43613; OX1R-expressing cells, FRET antagonist read-out; inhibition, % at 6.6 µM; 330,000 compounds, 1.8% hits; AID 485270; in the data active = inhibition mostly above about 38%, no sharp cut-off; inactive = mostly below about 40%;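 note: 0% = agonist challenge alone and 100% = reference antagonist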
GalR3 conf: confirmation of human galanin receptor 3 antagonists; shares compounds with GalR3 antag; HEK293 GalR3 CNG cAMP biosensor, membrane potential fluorescence; galR3 fused to GalR1 carboxy tail; challenged with forskolin and galanin at EC90; inhibition, % at 3 µM; 1,600 compounds, 59% hits;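 active = inhibition above the primary screen's cutoff, the mean inhibition of all screened compounds plus 3 SD, cut at about 13% in these data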;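 note: 0% = forskolin plus galanin and 100% = forskolin alone with DMSO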
CNG parental: parental cell agonism counter-screen for GalR3 antagonists; 1,600 compounds, 10% hits; activation, % at 3 µM; shares compounds with GalR3 antag; HEK293-CNG parental cells, cAMP membrane potential fluorescence; normalised: DMSO wells 0%, forskolin wells 100%; in the data active = activation above about 1.3%
The depositor's hits bear a star; x = no result shown.

SMILES	TAAR1 antagonist	TAAR1 ag	CHO parental Ca	OX1R antag-1	GalR3 antag	OX1R antag-2	GalR3 conf	CNG parental
Cc1cccc(N2C(=O)N3[C@@H]4c5ccccc5OC[C@@H]4[C@@H](c4ccccc4)[C@@]3(C)C2=O)c1	4	0	-24	-33	-8	21	x	x
CC(Oc1ccc(Cl)cc1)/C(N)=N/O (configuration not stated)	-27	31	-2	5	16*	1	5	0
CC(C)(C)CN1CCN(Cc2nc(-c3ccc(F)cc3)cs2)CC1CCO (configuration not stated)	6	11	-14	-29	101*	14	109*	0
O=C(C(=O)N1CCC(CNS(=O)(=O)c2ccc(C(F)(F)F)cc2)CC1)c1cccs1	-6	7	x	x	-5	x	x	x
CCN(CC)S(=O)(=O)c1ccc(/C=C/C(=O)Nc2ccc(Br)cc2F)cc1	53*	2	9	-2	59*	12	99*	0
Cc1cnc(C(=O)OCC(=O)Nc2ccc(Oc3ccccc3)cc2)cn1	4	-3	-2	-11	-3	7	x	x
O=C(OCc1cc(=O)oc2cc(O)ccc12)c1cc(S(=O)(=O)N2CCOCC2)ccc1F	30	6	17	-8	34*	25	55*	1
O=c1cc(-c2ccccc2)oc2cc(O)ccc12	-27	2	x	x	-8	x	x	x
Cc1ccc(C2(C)NC(=O)N(CC(=O)N(C)CC(=O)Nc3cccc(F)c3)C2=O)cc1 (configuration not stated)	-3	2	-3	-6	-4	3	x	x
Nc1cc(-c2ccc(Br)cc2)nn1Cc1ccccc1	10	2	x	x	61*	x	103*	-1
Cc1cc(OCC(=O)Nc2ccncc2)cc(C)c1Cl	13	19	44*	53*	16*	-3	37*	0
COc1ccc(/C=C2\SC(=O)N(CCNC(=O)C3=COCCO3)C2=O)cc1	-16	6	-17	-10	31*	23	21*	0
COc1ccc(Cn2c3ccc(OC)cc3c3nc4ccccc4nc32)cc1	-8	4	-3	3	-3	2	x	x
COc1ccc(-c2cc(C(F)(F)F)nc(S(C)(=O)=O)n2)cc1	1	0	-4	-10	32*	15	13*	1
COc1ccc(N2C(=O)c3ccccc3NC2c2ccc(OC)c(Cn3cc([N+](=O)[O-])cn3)c2)cc1 (configuration not stated)	20	3	-11	-21	59*	13	24*	0
O=C(NCCN1C(=O)S/C(=C\c2ccc(OC(F)F)cc2)C1=O)c1cnccn1	24	8	-1	-4	15*	31	6	1
CCN(CC(=O)Nc1ccc(NC(C)=O)cc1)CC(=O)Nc1ccccc1C(=O)c1ccccc1	-29	1	-16	-13	17*	1	4	0
Nc1nc2ccccc2cc1C(=O)NCc1ccc(-c2ccccc2)cc1	25	2	x	x	87*	x	97*	0
CC(Oc1ccc(Cl)cc1Cl)c1ccnc2nc(N3CCOCC3)nn12 (configuration not stated)	17	6	-14	-20	x	18	3	1
Cc1cc(C)cc(NC(=O)C(OC(=O)c2ccc(NC(=O)CC#N)cc2)c2ccccc2)c1 (configuration not stated)	-3	0	-9	12	-1	8	x	x
CCOc1cc(C(C(=O)NCC2CCCO2)N(C(=O)Cn2nnc3ccccc32)c2ccccc2C(C)=O)ccc1O (configuration not stated)	9	-2	-11	-27	15*	2	14*	0
Fc1ccc(/C=N/NC(=S)Nc2cccnc2)cc1	-17	23	-5	-12	21*	18	4	0
CC(=O)OCC1OC(n2c(S)c(C#N)c(-c3ccccc3)c(C#N)c2=O)C(OC(C)=O)C(OC(C)=O)C1OC(C)=O (configuration not stated)	21	12	x	x	57*	x	87*	1
CCCCC(=O)N(C)c1c(C)nc2ccc(C(=O)N3CCN(c4ccccc4)CC3)cn12	-17	1	x	x	-5	x	x	x
COc1ccccc1-n1c(-c2cccnc2)n[nH]c1=S	-8	1	-3	0	-7	12	x	x
SMILES	TAAR1 antagonist	TAAR1 ag	CHO parental Ca	OX1R antag-1	GalR3 antag	OX1R antag-2	GalR3 conf	CNG parental
COc1ccc(-c2ccc(=O)[nH]n2)cc1	x	x	3	-8	x	21	x	x
O=C(CN1CCN(Cc2cccc(C(F)(F)F)c2)CC1)NCC(=O)Nc1ccc(F)c(F)c1F	10	1	x	x	0	x	x	x
CC(C)CN(C(=O)CN1CCN(S(=O)(=O)c2ccc3ccccc3c2)CC1)c1c(N)n(CC(C)C)c(=O)[nH]c1=O	-18	1	-12	-16	18*	9	-4	0
O=C(Cn1nc(-c2ccc(N3CCOCC3)c([N+](=O)[O-])c2)c2ccccc2c1=O)N1CCCCC1	8	5	-14	-17	15*	21	60*	0
CCOC(=O)N1CCC(NC(=O)c2ccc3c(c2)N(C)C(=O)/C(=C/c2cccc(OC)c2)S3)CC1	8	0	-24	-30	1	21	x	x
CCSc1nsc(NC(=O)Nc2ccccc2F)n1	23	14	20	4	-14	34	x	x
O=C(COc1ccc(Cl)cc1)Nc1ccc(C(=O)NCc2cccnc2)cc1	x	x	0	1	x	13	x	x
COc1ccc(Cn2c(=O)[nH]c3cc(C(=O)N4CCN(Cc5ccccc5)CC4)ccc3c2=O)cc1	8	15	-30	-33	65*	6	88*	0
COc1ccc(NC(=O)c2cc(C3CCCCN3C(=O)c3ccc4c(c3)CCO4)on2)c(C)c1 (configuration not stated)	-2	3	x	x	3	x	x	x
Cc1ccc(Cn2c(SCC(=O)N3CC(=O)Nc4ccccc43)nc3ccccc3c2=O)cc1	-1	7	-21	-12	-3	11	x	x
Cc1cc(=O)[nH]c2ccc(S(=O)(=O)NC3CCCCC3)cc12	-9	1	-4	-30	13*	8	38*	0
COc1cc(/C=N/NC(N)=O)ccc1OCC(=O)Nc1ccc(C)c(C)c1	10	5	-4	-12	24*	1	32*	-1
O=C(CSc1n[nH]c(-c2ccccc2)n1)NC1CCCCC1	3	0	-16	0	-4	28	x	x
Cc1ccc2c(c1)C1C3CCC(C3)C1S(=O)N2 (configuration not stated)	-23	2	0	0	18*	19	4	0
N#Cc1ccc(OCC(=O)Nc2ccncc2)cc1	0	-2	3	7	-8	2	x	x
O=S(=O)(NCC1CN(S(=O)(=O)c2c(F)cccc2F)C1)c1ccc2c(c1)OCCO2	24	5	1	29	73*	10	103*	0
C[C@@H]1CC2=C(C(=O)OC(C)(C)O2)[C@H](c2ccc(F)cc2)O1	-24	2	x	x	-5	x	x	x
O=C(N/N=C/c1ccc([N+](=O)[O-])o1)c1cc2ccccc2o1	7	0	-5	-6	-4	31	x	x
